This note sets out measurements from ChEMBL document CHEMBL3108759, “Scaffold ranking and positional scanning utilized in the discovery of nAChR-selective compounds suitable for optimization studies” (J Med Chem, 2013).

Structures are written as SMILES. The source made the active and inactive calls. No cut-off for these calls is given here.

The species entered for one experiment is Rattus norvegicus. As to the kind of experiment: Selectivity ratio of Ki for rat alpha3beta4 nAChR to Ki for rat alpha4beta2 nAChR. The method, boiled down: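 Selectivity was calculated from [3H]epibatidine-binding Ki values as (Ki α3β4 − Ki α4β2)/Ki α4β2.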
The target in experiment [1] is T1, Neuronal acetylcholine receptor; alpha4/beta2 (Rattus norvegicus, UniProt P09483+P12390). As to the kind of experiment: Displacement of [3H]epibatidine from rat alpha4beta2 nAChR transfected in HEK293 cells after 2 hrs by beta-plate counting analysis. The class given is cell-based. The method, boiled down: (§1)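 Cell lines KXα3β4R2 and KXα4β2R2 (rat receptors) were used. Membranes were prepared by homogenizing cells in 50 mM Tris pH 7.4 and centrifuging twice at 20000g. They were incubated 2 h at room temperature with 0.3 nM [3H]epibatidine plus test sample, then filtered on PEI-soaked glass fiber and counted. Nonspecific binding was defined by 1 µM AT-1001 or 0.1 µM epibatidine. Ki was obtained by Cheng–Prusoff; runs were in triplicate, at least twice.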
T1 sequence (P09483 whole entry): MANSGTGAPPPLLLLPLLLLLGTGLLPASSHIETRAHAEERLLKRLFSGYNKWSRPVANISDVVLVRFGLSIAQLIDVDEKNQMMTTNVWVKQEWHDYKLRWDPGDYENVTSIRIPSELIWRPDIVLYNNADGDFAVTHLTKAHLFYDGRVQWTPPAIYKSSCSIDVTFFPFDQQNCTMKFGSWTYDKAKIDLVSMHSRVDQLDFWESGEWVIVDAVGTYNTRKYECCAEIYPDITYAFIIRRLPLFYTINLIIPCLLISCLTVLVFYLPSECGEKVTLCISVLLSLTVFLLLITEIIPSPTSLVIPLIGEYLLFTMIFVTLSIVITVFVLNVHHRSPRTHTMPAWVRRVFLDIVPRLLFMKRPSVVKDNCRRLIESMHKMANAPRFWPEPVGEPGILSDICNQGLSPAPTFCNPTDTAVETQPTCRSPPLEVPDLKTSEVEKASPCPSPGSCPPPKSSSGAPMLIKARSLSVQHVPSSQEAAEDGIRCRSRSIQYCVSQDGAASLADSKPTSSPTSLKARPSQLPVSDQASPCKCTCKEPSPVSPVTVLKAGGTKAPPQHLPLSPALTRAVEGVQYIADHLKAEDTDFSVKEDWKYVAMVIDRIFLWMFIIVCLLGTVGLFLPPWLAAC
T1 sequence (P12390 whole entry): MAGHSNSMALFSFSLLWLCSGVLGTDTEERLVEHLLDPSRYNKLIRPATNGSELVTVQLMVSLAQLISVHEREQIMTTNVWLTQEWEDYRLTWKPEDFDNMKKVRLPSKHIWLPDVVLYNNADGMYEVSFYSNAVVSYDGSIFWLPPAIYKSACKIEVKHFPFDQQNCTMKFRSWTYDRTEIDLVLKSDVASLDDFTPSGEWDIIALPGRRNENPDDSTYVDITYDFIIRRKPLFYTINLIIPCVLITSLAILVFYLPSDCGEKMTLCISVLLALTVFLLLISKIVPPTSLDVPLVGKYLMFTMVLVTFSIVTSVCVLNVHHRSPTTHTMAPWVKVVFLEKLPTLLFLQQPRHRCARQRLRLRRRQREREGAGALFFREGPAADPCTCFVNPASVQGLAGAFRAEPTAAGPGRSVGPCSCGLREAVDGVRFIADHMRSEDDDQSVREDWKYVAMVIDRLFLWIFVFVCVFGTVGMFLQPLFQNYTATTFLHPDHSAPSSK

A further experiment deals with HEK293. As to the kind of experiment: Selectivity ratio for rat alpha3beta4 nAChR transfected in HEK293 cells to rat alpha4beta2 nAChR transfected in HEK293 cells. The experiment is classed as cell-based.
Experiment [2] has as its target T1, Neuronal acetylcholine receptor; alpha4/beta2. As to the kind of experiment: Antagonist activity at rat alpha4beta2 nAChR transfected in HEK293 cells after 10 mins by fluorescence assay in presence of nicotine. The experiment is classed as cell-based. The method in brief:
(§2)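 Transfected HEK cells were seeded at 4000/well the day before and loaded with blue membrane-potential dye in HBSS/20 mM HEPES pH 7.4 at 37 °C for 20 min. […] Fluorescence (ex 530, em 550–580) was recorded every 3 s for 120 s on a FlexStation.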

Experiment [3] addresses Neuronal acetylcholine receptor; alpha3/beta4 (Rattus norvegicus, UniProt P04757+P12392). As to the kind of experiment: Displacement of [3H]epibatidine from rat alpha3beta4 nAChR transfected in HEK293 cells after 2 hrs by beta-plate counting analysis. The experiment is classed as cell-based. The method, boiled down:
as §1
On the technique in general: Displacement assays read how much labelled ligand stays bound in the presence of the test substance.

In experiment [4] the target is Nicotinic acetylcholine receptor alpha3/beta4/alpha5 (Homo sapiens, UniProt P30532+P30926+P32297). As to the kind of experiment: Binding affinity to alpha3beta4alpha5 nAChR (unknown origin). The class given is protein-complex assay.
Nicotinic acetylcholine receptor alpha3/beta4/alpha5, sequence (P30926 whole entry): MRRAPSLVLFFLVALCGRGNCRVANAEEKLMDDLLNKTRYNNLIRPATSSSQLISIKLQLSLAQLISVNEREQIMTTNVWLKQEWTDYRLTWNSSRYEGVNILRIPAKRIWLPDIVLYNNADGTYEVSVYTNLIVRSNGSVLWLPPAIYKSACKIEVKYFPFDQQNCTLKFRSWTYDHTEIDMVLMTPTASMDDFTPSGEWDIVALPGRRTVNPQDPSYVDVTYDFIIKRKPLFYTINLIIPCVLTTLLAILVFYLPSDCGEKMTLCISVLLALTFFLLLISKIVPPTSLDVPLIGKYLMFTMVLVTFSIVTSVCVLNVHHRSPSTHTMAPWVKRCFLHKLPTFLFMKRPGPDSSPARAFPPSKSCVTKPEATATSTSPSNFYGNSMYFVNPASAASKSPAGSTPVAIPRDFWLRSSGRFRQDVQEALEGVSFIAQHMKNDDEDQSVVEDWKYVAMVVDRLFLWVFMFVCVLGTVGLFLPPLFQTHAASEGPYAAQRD
Nicotinic acetylcholine receptor alpha3/beta4/alpha5, sequence (P32297 whole entry): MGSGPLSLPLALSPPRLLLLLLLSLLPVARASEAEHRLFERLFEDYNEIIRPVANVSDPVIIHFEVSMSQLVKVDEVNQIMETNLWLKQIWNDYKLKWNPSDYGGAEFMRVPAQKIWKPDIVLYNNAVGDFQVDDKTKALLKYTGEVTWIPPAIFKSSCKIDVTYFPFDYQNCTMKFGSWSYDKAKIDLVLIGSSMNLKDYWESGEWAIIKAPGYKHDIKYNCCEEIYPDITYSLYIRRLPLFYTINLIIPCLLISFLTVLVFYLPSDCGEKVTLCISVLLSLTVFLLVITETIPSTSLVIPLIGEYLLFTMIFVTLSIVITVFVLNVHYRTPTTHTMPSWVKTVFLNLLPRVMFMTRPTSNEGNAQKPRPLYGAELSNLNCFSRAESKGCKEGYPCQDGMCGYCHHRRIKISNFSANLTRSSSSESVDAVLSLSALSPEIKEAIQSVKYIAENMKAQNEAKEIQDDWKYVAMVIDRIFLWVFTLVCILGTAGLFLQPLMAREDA
Nicotinic acetylcholine receptor alpha3/beta4/alpha5, sequence (P30532 whole entry): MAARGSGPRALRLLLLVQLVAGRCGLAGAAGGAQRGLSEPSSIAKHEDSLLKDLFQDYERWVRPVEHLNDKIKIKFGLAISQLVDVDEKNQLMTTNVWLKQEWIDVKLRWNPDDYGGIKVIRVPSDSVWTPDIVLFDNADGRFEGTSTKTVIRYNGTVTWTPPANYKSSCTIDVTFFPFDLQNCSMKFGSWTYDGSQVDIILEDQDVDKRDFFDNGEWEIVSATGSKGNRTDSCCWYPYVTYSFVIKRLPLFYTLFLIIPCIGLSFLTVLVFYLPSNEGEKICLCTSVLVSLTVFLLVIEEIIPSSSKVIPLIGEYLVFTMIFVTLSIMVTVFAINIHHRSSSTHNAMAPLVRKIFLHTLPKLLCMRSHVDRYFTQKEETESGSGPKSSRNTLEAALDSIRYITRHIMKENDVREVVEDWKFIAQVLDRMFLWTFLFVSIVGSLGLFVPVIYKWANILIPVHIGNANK
For experiment [5], the target named is T2, Neuronal acetylcholine receptor; alpha4/beta2 (Rattus norvegicus) (UniProt P09483+P12390). As to the kind of experiment: Noncompetitive inhibition of nicotine-induced rat alpha4beta2 nAChR transfected in HEK293 cells assessed as stimulation of membrane potential at 0.3 uM after 10 mins by fluorescence assay. The experiment is classed as cell-based. Further details: scale not given: the % may be the effect or the level left. The method in brief: as §2

Experiment [6] deals with T2, Neuronal acetylcholine receptor; alpha4/beta2 (Rattus norvegicus). As to the kind of experiment: Noncompetitive inhibition of nicotine-induced rat alpha4beta2 nAChR transfected in HEK293 cells assessed as stimulation of membrane potential at 1 uM after 10 mins by fluorescence assay. The experiment is classed as cell-based. The arrangement: scale not given: the % may be the effect or the level left. The method, boiled down: as §2

Experiment [7] deals with T3, Neuronal acetylcholine receptor; alpha3/beta4 (Rattus norvegicus) (UniProt P04757+P12392). As to the kind of experiment: Agonist activity at rat alpha3beta4 nAChR transfected in HEK293 cells assessed as change in membrane potential measured every 3 secs for 120 secs by fluorescence assay. The class given is cell-based. The method in brief: (§3)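 Membrane potential read with blue potentiometric dye on a FlexStation. Transfected HEK cells were seeded at 4000/well one day ahead, washed, then loaded with dye in HBSS containing 20 mM HEPES, pH 7.4, for 30 min at 37 °C. Compound was then dispensed automatically and fluorescence (ex 530, em 550–580) recorded every 3 s for 120 s.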

Experiment [8] has as its target T2, Neuronal acetylcholine receptor; alpha4/beta2 (Rattus norvegicus). As to the kind of experiment: Noncompetitive inhibition of nicotine-induced rat alpha4beta2 nAChR transfected in HEK293 cells assessed as stimulation of membrane potential after 10 mins by fluorescence assay. The experiment is classed as cell-based. The method, boiled down: as §2
The target is the same in experiment [9]. As to the kind of experiment: Noncompetitive inhibition of nicotine-induced rat alpha4beta2 nAChR transfected in HEK293 cells assessed as stimulation of membrane potential at 3 uM after 10 mins by fluorescence assay. The class given is cell-based. Further details: scale not given: the % may be the effect or the level left. The method, boiled down:
as §2

For experiment [10] the target is unchanged. As to the kind of experiment: Inverse agonist activity at nicotine-induced rat alpha4beta2 nAChR activation transfected in HEK293 cells. The class given is cell-based.
Experiment [11] has the same target. As to the kind of experiment: Agonist activity at rat alpha4beta2 nAChR transfected in HEK293 cells assessed as change in membrane potential measured every 3 secs for 120 secs by fluorescence assay. The experiment is classed as cell-based. The method in brief: as §3
In experiment [12] the target is T3, Neuronal acetylcholine receptor; alpha3/beta4 (Rattus norvegicus). As to the kind of experiment: Antagonist activity at rat alpha3beta4 nAChR transfected in HEK293 cells assessed as inhibition of nicotine-induced membrane potential stimulation at 10 uM after 10 mins by fluorescence assay. The class given is cell-based. The method, boiled down: as §2

Neuronal acetylcholine receptor; alpha3/beta4, sequence (P04757 whole entry): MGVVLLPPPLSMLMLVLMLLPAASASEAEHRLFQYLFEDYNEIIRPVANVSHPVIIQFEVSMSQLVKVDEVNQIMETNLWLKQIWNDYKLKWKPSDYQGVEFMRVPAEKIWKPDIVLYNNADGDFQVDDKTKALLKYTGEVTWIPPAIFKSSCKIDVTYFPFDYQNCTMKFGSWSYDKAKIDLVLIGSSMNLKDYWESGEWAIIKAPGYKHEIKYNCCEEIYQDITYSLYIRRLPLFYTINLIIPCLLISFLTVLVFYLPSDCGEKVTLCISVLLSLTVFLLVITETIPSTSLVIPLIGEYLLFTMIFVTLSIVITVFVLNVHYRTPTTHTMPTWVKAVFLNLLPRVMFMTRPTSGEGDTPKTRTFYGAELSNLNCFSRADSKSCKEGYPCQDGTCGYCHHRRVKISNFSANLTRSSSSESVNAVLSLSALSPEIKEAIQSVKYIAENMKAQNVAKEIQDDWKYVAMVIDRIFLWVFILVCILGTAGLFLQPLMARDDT
Neuronal acetylcholine receptor; alpha3/beta4, sequence (P12392 whole entry): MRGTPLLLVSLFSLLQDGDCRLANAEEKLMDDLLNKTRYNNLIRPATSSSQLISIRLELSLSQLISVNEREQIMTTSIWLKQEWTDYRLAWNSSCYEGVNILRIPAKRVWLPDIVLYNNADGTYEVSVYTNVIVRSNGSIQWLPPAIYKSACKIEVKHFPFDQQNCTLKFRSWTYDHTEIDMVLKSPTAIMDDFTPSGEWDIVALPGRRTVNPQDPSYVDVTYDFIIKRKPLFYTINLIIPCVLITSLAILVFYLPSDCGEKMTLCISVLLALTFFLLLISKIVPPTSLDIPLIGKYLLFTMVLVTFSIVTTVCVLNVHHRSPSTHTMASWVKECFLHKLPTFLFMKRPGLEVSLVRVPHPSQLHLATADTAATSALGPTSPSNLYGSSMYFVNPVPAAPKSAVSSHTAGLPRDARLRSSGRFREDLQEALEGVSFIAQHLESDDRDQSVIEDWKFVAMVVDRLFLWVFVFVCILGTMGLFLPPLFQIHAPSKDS

As to `CC(C)(C)C1CCC(CN2C(=N)N(CCCC[C@H]3CNC(=N)N3CCc3cccc(F)c3)C[C@H]2Cc2ccccc2)CC1` (some centres undefined), the Ratio Ki in the experiment filed under Rattus norvegicus was 39. Besides, the results for the Ki in [1] and in [3] were 1.59 µM and 61.7 µM, respectively. Also, the Selectivity ratio in the experiment with HEK293 is 19. The IC50 (usually the concentration that inhibits the measured activity by half) in experiment [2] came out at 26.3 µM.

As to `CC(C)(C)C1CCC(CN2C(=N)N(CCCC[C@H]3CNC(=N)N3CCc3cccnc3)C[C@H]2Cc2ccccc2)CC1` (some centres undefined), the Ratio Ki in the experiment filed under Rattus norvegicus was 478. In addition, the figures for the inhibition constant (Ki) in [4], in experiment [1] and in experiment [3] were 9.06 µM, 0.118 µM and 56.5 µM, respectively. For the same compound, the results for the Activity in [5], in experiment [6] and in [9] were 83%, 38% and 0%, respectively. In addition, the result in experiment [7] and in [11] was inactive. The results for the inhibition result in experiment [8] and in [12] were “Dose-dependent effect” and 50%, respectively. The Selectivity ratio with HEK293 was found to be 20. Besides, the outcome in experiment [10] was Active. Moreover, the IC50 in experiment [2] turned out to be 0.514 µM.
